Bioassay records deposited in PubChem BioAssay by Broad Institute.
A selection: hits, their analogues and other compounds. The true share with any hit is near 2.6%.
esBAF inh: inhibitors of esBAF chromatin remodeling in mouse ES cells; 2% of 350,000 active; Bmi1-luciferase knock-in reporter, 24 h; 100% = twice the neutral-well signal; reporter increase, % at 12.5 µM; in the data active means activation above about 40%; inconclusive means no clear call, values can overlap the other calls;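 further: 0% = median of the plate's neutral control wells and 100% = double that signal; a rise in the Bmi1 reporter signal indicates esBAF inhibition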
MITF act: activators of MITF-driven TRPM1 promoter activity in SK-MEL-5 cells; SK-MEL-5 TRPM1-promoter luciferase, 24 h; % of positive control, neutral wells = 0; activation, % at 12.5 µM; 0.75% of 300,000 active;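 active means mean activation of at least 80% with every replicate also reaching 80%; inconclusive means mean reaches 80% but some replicate falls short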;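 further: 0% = neutral control wells and 100% = parthenolide positive control wells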
Xi reactivation: X-chromosome reactivation activator; XiGFP mouse fibroblasts, % GFP-positive cells imaging, 3 d; cells co-treated with 5-aza-dC sensitizer; scaled so ellipticine positive control = 100%; activation, % at 7.58 µM; 0.055% of 360,000 active; AID 743238;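 active means mean normalized replicate activation at least 10% and every replicate at or above 10%; inconclusive means only one of the two criteria met; inactive means mean below 10% and not all replicates reach 10%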;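 further: 0% = median of on-plate neutral control wells and 100% = ellipticine 6 µM median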
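Material: XiGFP fibroblasts, SV40-immortalized. Buffer or medium: DMEM plus 5-aza-dC sensitizer. Compound: single concentration per compound, delivered by pin transfer. Times: 3 days compound exposure. Controls: ellipticine 6 µM.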
Wnt act: activates Wnt/beta-catenin signaling in a reporter cell assay; AID 743398; activation, % at 9.35 µM; activator, plate reader; 1.2% of 300,000 active; in the data active means activation above about 30%, passing the limit was not always enough; inconclusive means no clear call, values can overlap the other calls;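 further: 0% = neutral control wells and 100% = positive control wells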
Vif imaging: HIV Vif inhibition | inhibition, % at 7.49 µM | 0.35% of 340,000 active | HEK293T cells, Vif self-association by quenched fluorescence, imaging, 24 h; in the data active means inhibition above about 50%, passing the limit was not always enough; inconclusive means no clear call, values can overlap the other calls; inactive means below about 31%
* = called active by the depositor; i = inactive; u = inconclusive; x = no result shown.

SMILES	esBAF inh	MITF act	Xi reactivation	Wnt act	Vif imaging
O=C(C[C@@H]1CC[C@@H](NC(=O)c2ccncc2)[C@@H](CO)O1)NCc1ccncn1	x	x	0	x	x
Cn1cnnc1SCC(=O)Nc1ccc2nc(SCc3ccccc3)sc2c1	69*	70	x	16	1
CO[C@H]1CN(C)C(=O)c2cc(NC(=O)C3CC3)ccc2OC[C@H](C)NC[C@@H]1C	-2	x	0	x	x
O=C(COC(=O)c1cccs1)c1ccc2ccccc2c1	42*	x	x	32*	-1
COc1ccc2c3c([nH]c2c1)[C@@H](CO)N(C(=O)C1CCOCC1)CC31CCN(C)CC1	x	x	0	x	x
CC(=O)N(C)C[C@@H]1Oc2cc(-c3ccccc3)ccc2S(=O)(=O)N([C@@H](C)CO)C[C@H]1C	3	x	-1	x	x
CC(C)=CC(=O)OCc1cc([N+](=O)[O-])cc2c1OCOC2	x	48	0	41*	0
O=C(NNC(=S)Nc1ccccc1Cl)c1ccccc1	71*	93*	1	24	-3
C#CCOCCOCCOCCNc1nc(N2CCN(C(=O)CCCCCCCCCCNC(=O)[C@H]([C@@H](C)CC)n3cc(CCCCN=C(N)N)nn3)CC2)nc(N2CCN(C(=O)CCCCCCCCCCNC(=O)[C@H](CO)n3cc(CCCCCN)nn3)CC2)n1	0	-84	x	x	21
Cc1ccc(S(=O)(=O)N(C)C[C@H]2OCCCC[C@@H](C)Oc3ccc(NC(=O)Nc4ccccc4)cc3C(=O)N([C@H](C)CO)C[C@H]2C)cc1	-3	x	0	x	x
O=C1N[C@H](c2ccccc2)COCc2cnnn2CC[C@@H]1Cc1ccc(-c2ccccc2)cc1	x	x	0	x	x
CCCNC(=O)C[C@@H]1CC[C@@H]2[C@H](COC[C@@H](O)CN2C(=O)c2cc(Cl)cc(Cl)c2)O1	2	x	0	x	x
C[C@@H]1CN([C@H](C)CO)S(=O)(=O)c2ccc(-c3ccc(F)cc3)cc2O[C@@H]1CN(C)C(=O)Nc1ccccc1F	-2	x	-1	x	x
O=C(C[C@@H]1C[C@@H]2c3cc(NS(=O)(=O)c4ccc(F)cc4)ccc3O[C@@H]2[C@H](CO)O1)NCc1cccc(F)c1	-2	x	0	x	x
NC(=O)C1CCN(c2nc(-c3cccs3)cs2)CC1	47*	u	x	x	0
C[C@@H](NC(=O)C[C@@H]1CC[C@H](NC(=O)C2CC2)[C@@H](CO)O1)c1ccccc1	3	x	-1	x	x
CCOc1cccc(C2C(C(=O)c3ccco3)=C(O)C(=O)N2c2nnc(C)s2)c1 (stereo not drawn)	12	8	0	90*	u
CCN1/C(=C/c2ccc3cc(C)cc(C)c3[n+]2CC)Sc2cc(C)ccc21	-55	-81	110*	-19	i
CCc1ccc(C(=O)CN2C(=O)NC3(CCCCCC3)C2=O)cc1	64*	75	0	13	-5
N#Cc1cc(C#N)c(N2CCN(c3ccccn3)CC2)nc1N	x	98*	x	30	-3
COCC1CCCN(C(=O)c2cc(COc3ccc(C(C)=O)cc3)on2)C1 (stereo not drawn)	70*	47	0	36*	-10
CCC(=O)N(C)C[C@H]1Oc2cc(C#C[C@@H](C)O)ccc2S(=O)(=O)N([C@H](C)CO)C[C@@H]1C	x	x	0	x	x
Cc1csc(SCC(=O)Nc2nc3ccccc3s2)n1	47*	x	x	-2	-21
Cc1cccc(OCC(=O)Nc2ccc3c(c2)OCO3)c1C	12	x	x	10	6
CCOc1ccc(NC(=O)Cn2ncc3ccccc32)cc1	51*	73	0	18	-2
SMILES	esBAF inh	MITF act	Xi reactivation	Wnt act	Vif imaging
C[C@@H]1CN([C@H](C)CO)C(=O)c2cc(NC(=O)Nc3ccc4c(c3)OCO4)ccc2O[C@@H](C)CCCCO[C@@H]1CN(C)C(=O)Cc1ccccc1	4	x	u	x	x
COc1ccc(S(=O)(=O)N(C)C[C@H]2OCCCC[C@@H](C)Oc3ccc(NC(=O)Nc4cccc5ccccc45)cc3C(=O)N([C@@H](C)CO)C[C@H]2C)cc1	2	x	0	x	x
COc1ccc2c3c([nH]c2c1)[C@@H](CO)N(C(=O)c1ccccn1)CC31CN(C(=O)C2CCCCC2)C1	x	x	0	x	x
COc1ccc(NC(=O)c2cc(-c3ccco3)on2)c(OC)c1	8	2	0	-1	12
Cc1ccn2c(=O)nc(SCC(=O)c3ccccc3)nc2c1	42*	75	0	28	16
O=C1c2cccnc2-c2ncccc21	-14	7	x	0	-6
O=C(Nc1nc2ccc(Cl)cc2s1)C1CC1	x	x	0	60*	-12
O=c1oc2ccccc2cc1-c1nc2ccccc2o1	-2	46	x	35*	-6
COc1ccccc1N1CCN(/N=C/c2cccc(Cl)c2)CC1	100*	x	0	42*	-10
COc1cc(NC(=O)C2Cc3ccccc3CN2S(C)(=O)=O)cc(OC)c1 (stereo not drawn)	1	-3	0	-1	-9
Cc1noc(C)c1NC(=O)Nc1ccc2c(c1)CC(=O)N([C@@H](C)CO)C[C@@H](C)[C@H](CN(C)Cc1ccc(-c3ccccc3)cc1)O2	-6	x	-1	x	x
O=C(Nc1nc2ccc([N+](=O)[O-])cc2s1)c1ccco1	x	x	0	52*	x
CC1CC1C(=O)Nc1nc2ccc(S(C)(=O)=O)cc2s1 (stereo not drawn)	10	18	0	2	-33
C[C@@H]1CN([C@@H](C)CO)C(=O)c2cc(NC(=O)CCC(F)(F)F)ccc2O[C@H]1CN(C)S(=O)(=O)c1cccs1	-4	x	0	x	x
Cc1ccnc(Nc2nc3ccccc3o2)n1	-60	-17	0	4	-11
CC(C)(C)C(=O)[C@H]1[C@H](c2ccccc2)[C@@]2(N=C(c3ccccc3)OC2=O)C2c3ccccc3C=NN21 (stereo partly drawn)	47*	x	x	12	13
COc1ccc(-c2noc(CCCCC(=O)N3CCN(c4cc(C)ccc4C)CC3)n2)cc1	-74	-50	0	-3	x
Cc1ccc(S(=O)(=O)N[C@H]2C=C[C@@H](CC(=O)N3CCc4ccccc4C3)O[C@@H]2CO)cc1	-1	x	0	x	x
CC(=O)N1N=C(c2ccccc2)CC1c1ccc(F)cc1 (stereo not drawn)	-2	x	0	-1	-2
Cc1ccc(C(=O)NNC(=O)CSc2nnc3c(n2)[nH]c2ccc(C)cc23)cc1	-2	-7	x	x	25
O=C(NCc1ccccn1)Nc1ccc2c(c1)OCO2	51*	18	x	17	2
COc1ccc(NC(=O)N(C)C[C@@H]2OCCCC[C@@H](C)Oc3ccc(NS(=O)(=O)c4cccs4)cc3C(=O)N([C@H](C)CO)C[C@@H]2C)cc1	-9	x	-1	x	x
Cc1cc(O)c(N=Nc2ccc(C(=O)O)cc2)cc1C	67*	17	0	17	24
Cn1ccsc1=NC(=O)c1cccc(OC(F)F)c1	53*	69	0	22	-9
Cn1cccc1/C=C1\CCC/C(=C\c2cccn2C)C1=O	81*	x	x	71*	24
O=C(NCc1ccc(-c2nc3ccccc3s2)cc1)c1ccco1	x	54	0	10	-3
Brc1ccc(OCc2cn3ccccc3n2)cc1	x	93*	0	17	-1
